Rows were chosen to be rich in hits. Some 3.9% of all compounds tested hit in one or more screens of this group.
TAAR1 agonist – human TAAR1 agonists, primary screen, Fluo-8 calcium fluorescence, CHO RD-HGA16 cells. Trace amine-associated receptor 1 (Homo sapiens), Q96RJ0. vehicle wells 0%, saturating PEA agonist 100%. activation, % at 3 µM. actives 0.99% (n = 360,000);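 active = activation above the mean activation of all test compounds in the run plus 3 SD, cut at about 38% in these data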
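Assay system – CHO-derived RD-HGA16 cells with stable Gα16 and human TAAR1 · Compound dosing – one-point dosing at 3 µM (nominal) · Incubation – 17-24 h seeding, 75 min 37 °C dye, 30 min RT · Measured by – kinetic Fluo-8 calcium fluorescence · Control set – DMSO vehicle as 0%, PEA at EC100 as 100% · Repeats – single well for each compound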
OX1R antag-1 – OX1R (HCRTR1) antagonists, primary screen, fluorescence, CHO/OX1R cells, Fluo-8 calcium, orexin A. Orexin/Hypocretin receptor type 1 (Homo sapiens), O43613. Fluo-8 calcium fluorescence. inhibition, % at 5 µM. actives 0.43% (n = 330,000). AID 434989, 2010;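 active = inhibition above its plate's threshold, mean inhibition of all tested compounds on the plate plus 3 SD, cut at about 37% in these data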;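 also: 0% = orexin A challenge wells and 100% = SB-334867-A antagonist wells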
Target sequence (O43613 whole entry, looked up): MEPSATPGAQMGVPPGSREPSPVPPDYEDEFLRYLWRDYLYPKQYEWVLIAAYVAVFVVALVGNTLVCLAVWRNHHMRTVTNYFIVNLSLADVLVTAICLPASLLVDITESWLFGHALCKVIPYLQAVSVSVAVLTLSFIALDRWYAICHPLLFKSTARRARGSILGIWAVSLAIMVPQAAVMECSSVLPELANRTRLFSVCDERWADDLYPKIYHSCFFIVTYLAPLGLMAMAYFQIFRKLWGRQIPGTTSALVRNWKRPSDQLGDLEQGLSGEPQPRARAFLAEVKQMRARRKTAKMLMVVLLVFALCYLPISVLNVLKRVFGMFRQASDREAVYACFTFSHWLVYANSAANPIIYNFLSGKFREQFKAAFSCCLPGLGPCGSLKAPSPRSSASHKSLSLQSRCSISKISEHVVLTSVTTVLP
OX1R antag-2 – antagonists of human orexin 1 receptor (OX1R). Orexin/Hypocretin receptor type 1 (Homo sapiens), O43613. OX1R-expressing cells, FRET antagonist read-out. inhibition, % at 6.6 µM. actives 1.8% (n = 330,000); in the data active = inhibition mostly above about 38%, no sharp cut-off; inactive = mostly below about 40%;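 also: 0% = agonist challenge alone and 100% = reference antagonist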
CHO parental Ca – ATP-evoked calcium signal inhibitors, parental CHO, primary screen, counter-screen for OX1R antagonist project, cell-based, fluorescence, Fluo-8 calcium dye; inhibition, % at 5.6 µM; actives 0.63% (n = 330,000); AID 463079, 2010; parental CHO-K1, ATP-induced calcium, Fluo-8 fluorescence;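 active = inhibition above that plate's mean sample inhibition plus 3 SD, cut at about 26% in these data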;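 also: 0% = ATP-challenged DMSO wells and 100% = DMSO wells without ATP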
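material = parental CHO cells | also added = ATP as calcium-mobilizing challenge | dosing = single point at 5.6 µM | detection = intracellular calcium via Fluo-8 no-wash fluorescent dye | read-out = % inhibition | benchmarks = low control ATP plus DMSO, high control DMSO only | repeats = one well per compound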
TAAR1 antag – human TAAR1 antagonists, primary screen, Fluo-8 calcium fluorescence, CHO RD-HGA16 cells; antagonist; inhibition, % at 3 µM; actives 1.5% (n = 360,000);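 active = inhibition above a per-plate cutoff, the mean inhibition of test compounds on that plate plus 3 SD, cut at about 49% in these data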;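 also: 0% = DMSO plus EC80 beta-PEA response and 100% = DMSO alone without agonist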
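Test system – hTAAR1-expressing CHO RD-HGA16 cells, Gα16-coupled · Also added – β-PEA at EC80 concentration, post-compound challenge · Compound – 3 µM, single point · Incubation – dye loading 75 min at 37 °C, then 30 min room temperature · Measured by – Fluo-8 intracellular calcium dye fluorescence, real-time kinetic reads · Benchmarks – vehicle and agonist controls · Replicates – singlicate, one well per test compound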
TAAR1 ag conf – human TAAR1 agonists, retest of hits, confirmation, Fluo-8 calcium fluorescence, CHO RD-HGA16 cells. shares compounds with TAAR1 agonist. scaled: DMSO 0%, maximal phenethylamine 100%. activation, % at 3 µM. actives 82% (n = 2,400). AID 651783, 2012;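 active = activation above a cutoff set at the run's mean compound activation plus 3 SD, cut at about 39% in these data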
Ga16 ag counter – nonselective calcium mobilization agonists, CHO-Ga16 cells, counter-screen for hTAAR1 agonist project, cell-based, fluorescence, CHO-Ga16 parental line; shares compounds with TAAR1 agonist; activation, % at 3 µM; Fluo-8 calcium fluorescence; normalized to maximal ATP response, DMSO zero; AID 651787, 2012; actives 50% (n = 2,400);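 active = activation above the run cutoff, the mean activation over all tested wells plus 3 SD, cut at about 12% in these data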;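 also: 0% = DMSO wells and 100% = maximal ATP response on the peak over basal ratio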
TAAR1 desensitize – TAAR1 desensitization by agonist hits, confirmation, counter-screen for TAAR1 agonist project, cell-based, fluorescence, tachyphylaxis; shares compounds with TAAR1 agonist; CHO RD-HGA16 hTAAR1, Fluo-8 calcium, beta-PEA response inhibition; inhibition, % at 3 µM; actives 46% (n = 2,400); AID 651951, 2012;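 active = inhibition above the run cutoff, the mean inhibition of all test compounds plus 3 SD, cut at about 49% in these data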;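 also: beta-PEA stimulus applied at its EC80; loss of beta-PEA calcium signal after compound pretreatment read as receptor desensitization; 0% = DMSO with beta-PEA at EC80 and 100% = DMSO alone without agonist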
Ga16 nonsel ant – inhibition of ATP-evoked calcium response in CHO-Ga16 cells, counter-screen for TAAR1 agonist project, cell-based, fluorescence; CHO-Ga16 ATP-induced calcium, Fluo-8 fluorescence; actives 39% (n = 2,400); AID 651952, 2012; inhibition, % at 3 µM; shares compounds with TAAR1 agonist;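 active = inhibition above the plate's mean compound inhibition plus 3 SD, computed per plate, cut at about 22% in these data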;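 also: 0% = EC80 ATP with DMSO and 100% = DMSO wells without ATP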
The depositor's hits bear a star; nt = not tested or not shown.

SMILES | TAAR1 agonist | OX1R antag-1 | OX1R antag-2 | CHO parental Ca | TAAR1 antag | TAAR1 ag conf | Ga16 ag counter | TAAR1 desensitize | Ga16 nonsel ant
O=C(O)C1C2C=CC(O2)C1C(=O)NC1CCCc2ccccc21 (stereo unspecified) | 55* | -13 | 16 | 4 | -16 | 49* | 2 | 6 | 9
OCC1OC(n2cnc3c(NCc4ccccc4O)ncnc32)C(O)C1O (stereo unspecified) | 0 | nt | nt | nt | -6 | nt | nt | nt | nt
COC(=O)C1=C(C)N(Cc2ccccc2)C(=NCc2cccc(C(F)(F)F)c2)N[C@H]1c1cccc(C(F)(F)F)c1 | nt | 18 | 2 | 10 | nt | nt | nt | nt | nt
CCOC(=O)Cc1n[nH]c(=O)c2ccccc12 | 9 | -2 | 13 | -7 | 2 | nt | nt | nt | nt
CCOC(=O)c1c[nH]c2ccc([N+](=O)[O-])cc12 | 0 | nt | nt | nt | -22 | nt | nt | nt | nt
CC1=NN(c2ccccc2)C(=O)C1CCC#N (stereo unspecified) | 1 | nt | nt | nt | 6 | nt | nt | nt | nt
CCOC(=O)C1=CCN(S(=O)(=O)c2ccc(Br)cc2)C1c1cccc(Cl)c1 (stereo unspecified) | 1 | nt | nt | nt | 5 | nt | nt | nt | nt
COc1cc(/C(C)=N/NC(=O)c2nnn(-c3nonc3N)c2-c2cccs2)ccc1O | 13 | -2 | 12 | -4 | 41 | nt | nt | nt | nt
CC(C)=CC(=O)NCC1CCN(C(=O)C(=O)c2cc3ccccc3o2)CC1 | 4 | nt | nt | nt | -3 | nt | nt | nt | nt
COC(=O)c1ccc2nc(-c3ccccc3)c(Cc3ccc(C)cc3)n2c1 | -1 | nt | nt | nt | 32 | nt | nt | nt | nt
O=C(COC(=O)CCC(=O)c1cccs1)Nc1cccc(F)c1 | 4 | -6 | 1 | -3 | -4 | nt | nt | nt | nt
OCC1OC(C(N=Nc2ccccc2)=NNc2ccccc2)C(O)C1O (stereo unspecified) | 1 | nt | nt | nt | -31 | nt | nt | nt | nt
O=C(Nc1cccc(NC(=O)c2ccc(F)cc2)c1)c1ccc(F)cc1 | 47* | -16 | -9 | -4 | 31 | 2 | 2 | 0 | 4
CC(C)[C@H](NC(=O)c1ccccc1)C(=O)N1CCC[C@H]1C(=O)NCCc1ccccc1Cl | 80* | nt | nt | nt | 83* | 96* | 4 | 93* | 4
O=C(NCCc1ccccc1)C(NS(=O)(=O)c1cccc2nsnc12)c1ccccc1 (stereo unspecified) | 41* | -15 | 74* | -18 | 11 | 76* | -1 | 41 | 11
Cc1ccc(NC(=O)CN2C(=O)S/C(=C/c3ccc(O)c([N+](=O)[O-])c3)C2=O)cc1C | 91* | nt | nt | nt | 80* | 19 | 7 | 0 | 8
CCN(CC)c1ccc(/C=C2\C(=O)c3ccc(C(=O)O)cc3C2=O)cc1 | 125* | 87* | 27 | 51* | 86* | 144* | 163* | 89* | 92*
CSCCC(NC(=O)COc1ccccc1)C(=O)N(C)Cc1ccc(Cl)cc1Cl (stereo unspecified) | 12 | -21 | 8 | -41 | 46 | nt | nt | nt | nt
CCN(CC)S(=O)(=O)c1ccc(-n2cnc3cc(C)c(C)cc32)nc1 | 1 | -31 | 2 | -12 | 9 | nt | nt | nt | nt
COc1ccccc1CCn1cnc(-c2ccc(OC)c(OC)c2)c1CC(C)C | 54* | nt | nt | nt | 68* | 93* | 24* | 84* | 45*

Screening results: PubChem, The Scripps Research Institute Molecular Screening Center
